Measurements from ChEMBL document CHEMBL1156332, “Polysubstituted pyrazoles, part 6. Synthesis of some 1-(4-chlorophenyl)-4-hydroxy-1H-pyrazol-3-carbonyl derivatives linked to nitrogenous heterocyclic ring systems as potential antitumor agents” (2010).

Tests used:
Type in all cases: functional
SNB-75 = experiment: Growth inhibition of human SNB75 cells after 48 hrs by sulforhodamine B assay; details: SNB-75, 48 h
Summary of the method: (§1)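 Adherent lines plated and held 24 h at 37 °C, 5% CO2, 100% humidity; time-zero plates TCA-fixed at drug addition. Drugs from DMSO stocks were made into five concentrations by 10-fold or half-log serial dilution and applied for 48 h continuous exposure. Cells were fixed with cold TCA (10% final) for 60 min at 4 °C, then stained with 0.4% SRB in 1% acetic acid for 10 min. Dye was solubilized in 10 mM Tris base and read at 515 nm. GI50 was taken from log concentration–growth curves.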

EKVX = experiment: Growth inhibition of human EKVX cells after 48 hrs by sulforhodamine B assay
Summary of the method: (§2)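 NCI 60-line panel, five concentrations (0.01–100 µM) from DMSO stock diluted in medium with gentamicin. Cells were plated 24 h before dosing, with time-zero plates fixed at drug addition, then exposed 48 h at 37 °C, 5% CO₂. Adherent cells were fixed with cold TCA (10% final) and suspension cells with 16% TCA. Staining used 0.4% SRB, solubilised in 10 mM Tris and read at 515 nm. GI₅₀ was taken from log concentration–% growth curves.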

RPMI-8226 = experiment: Growth inhibition of human RPMI8226 cells after 48 hrs by sulforhodamine B assay; details: RPMI-8226, 48 h; summary of the method: as §2
OVCAR-3 = experiment: Growth inhibition of human OVCAR-3 cells after 48 hrs by sulforhodamine B assay; details: OVCAR-3, 48 h; summary of the method: as §2
M14 = experiment: Growth inhibition of human M14 cells after 48 hrs by sulforhodamine B assay; details: M14, 48 h; summary of the method: as §2
[1] = Growth inhibition of human NCI-H322 cells after 48 hrs by sulforhodamine B assay; details: NCI-H322, 48 h; summary of the method: as §2
NCI-H522 = experiment: Growth inhibition of human NCI-H522 cells after 48 hrs by sulforhodamine B assay; details: NCI-H522, 48 h; summary of the method: as §2
RXF 393 = experiment: Growth inhibition of human […] cells after 48 hrs by sulforhodamine B assay; details: RXF 393, 48 h; summary of the method: as §2
KM12 = experiment: Growth inhibition of human KM12 cells after 48 hrs by sulforhodamine B assay; details: KM12, 48 h; summary of the method: as §2
NCI/ADR-RES = experiment: Growth inhibition of human NCI/ADR-RES cells after 48 hrs by sulforhodamine B assay; summary of the method: as §2
[2] = Cytotoxicity against human ovarian cancer cells after 48 hrs by sulforhodamine B assay; details: Cancer cell lines
Summary of the method: (§3)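 NCI five-dose screen: about 60 human tumour lines grouped into nine subpanels were plated and incubated 24 h before dosing. Compounds went in as DMSO stock and were diluted in medium to five final concentrations (0.01–100 µM). Exposure was 48 h continuous at 37 °C, 5% CO₂, followed by TCA fixation and SRB staining read at 515 nm. Per-line GI₅₀, TGI and LC₅₀ came from log concentration–% growth curves, averaged per subpanel as MG-MID.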

A549 = experiment: Growth inhibition of human A549 cells after 48 hrs by sulforhodamine B assay; details: A549, 48 h; summary of the method: as §2
SN12C = experiment: Growth inhibition of human SN12C cells after 48 hrs by sulforhodamine B assay; summary of the method: as §1
LOX IMVI = experiment: Growth inhibition of human LOXIMVI cells after 48 hrs by sulforhodamine B assay; summary of the method: as §2
HT-29 = experiment: Growth inhibition of human HT-29 cells after 48 hrs by sulforhodamine B assay; details: HT-29, 48 h; summary of the method: as §2
MCF7 = experiment: Growth inhibition of human MCF7 cells after 48 hrs by sulforhodamine B assay; details: MCF7, 48 h; summary of the method: as §2
T47D = experiment: Growth inhibition of human T47D cells after 48 hrs by sulforhodamine B assay; summary of the method: as §1
U-251 = experiment: Growth inhibition of human U251 cells after 48 hrs by sulforhodamine B assay; details: U-251, 48 h; summary of the method: as §1
A498 = experiment: Growth inhibition of human A498 cells after 48 hrs by sulforhodamine B assay; details: A498, 48 h; summary of the method: as §2
HOP-92 = experiment: Growth inhibition of human HOP92 cells after 48 hrs by sulforhodamine B assay; details: HOP-92, 48 h; summary of the method: as §2
HL-60(TB) = experiment: Growth inhibition of human HL-60(TB) cells after 48 hrs by sulforhodamine B assay; details: HL-60, 48 h
Summary of the method: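 NCI 60-cell panel. Cells were preincubated 24 h at 37 °C in 5% CO2, then time-zero plates were TCA-fixed. Drugs were dissolved in DMSO and given at five concentrations (10-fold or half-log dilutions) for 48 h. Suspension cells were fixed with TCA (16% final), stained with 0.4% SRB and read at 515 nm. GI50 is the concentration giving 50% decrease in net growth, taken from log concentration–growth curves.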

TK-10 = experiment: Growth inhibition of human TK10 cells after 48 hrs by sulforhodamine B assay; details: TK-10, 48 h; summary of the method: as §1
UO-31 = experiment: Growth inhibition of human UO31 cells after 48 hrs by sulforhodamine B assay; details: UO-31, 48 h; summary of the method: as §1
NCI-H23 = experiment: Growth inhibition of human NCI-H23 cells after 48 hrs by sulforhodamine B assay; details: NCI-H23, 48 h; summary of the method: as §2
[3] = Cytotoxicity against human renal cancer cells after 48 hrs by sulforhodamine B assay; details: Cancer cell lines; summary of the method: as §3
SF-295 = experiment: Growth inhibition of human SF295 cells after 48 hrs by sulforhodamine B assay; details: SF-295, 48 h; summary of the method: as §2
OVCAR-8 = experiment: Growth inhibition of human OVCAR8 cells after 48 hrs by sulforhodamine B assay; details: OVCAR-8, 48 h; summary of the method: as §2
SW-620 = experiment: Growth inhibition of human SW620 cells after 48 hrs by sulforhodamine B assay; details: SW-620, 48 h; summary of the method: as §1
HCC 2998 = experiment: Growth inhibition of human HCC2998 cells after 48 hrs by sulforhodamine B assay; details: HCC 2998, 48 h; summary of the method: as §2
COLO 205 = experiment: Growth inhibition of human COLO205 cells after 48 hrs by sulforhodamine B assay; details: COLO 205, 48 h; summary of the method: as §2
K562 = experiment: Growth inhibition of human K562 cells after 48 hrs by sulforhodamine B assay; details: K562, 48 h; summary of the method: as §2
SF-539 = experiment: Growth inhibition of human SF539 cells after 48 hrs by sulforhodamine B assay; details: SF-539, 48 h; summary of the method: as §1
[4] = Cytotoxicity against human prostate cancer cells after 48 hrs by sulforhodamine B assay; details: Cancer cell lines; summary of the method: as §3
SNB-19 = experiment: Growth inhibition of human SNB19 cells after 48 hrs by sulforhodamine B assay; details: SNB-19, 48 h; summary of the method: as §1
HCT-15 = experiment: Growth inhibition of human HCT15 cells after 48 hrs by sulforhodamine B assay; details: HCT-15, 48 h; summary of the method: as §2
786-0 = experiment: Growth inhibition of human 786-0 cells after 48 hrs by sulforhodamine B assay; details: 786-0, 48 h; summary of the method: as §2
[5] = Cytotoxicity against human leukemia cells after 48 hrs by sulforhodamine B assay; details: Leukemia cell; summary of the method: as §3
BT-549 = experiment: Growth inhibition of human BT549 cells after 48 hrs by sulforhodamine B assay; details: BT-549, 48 h; summary of the method: as §2

SMILES: Cc1c2c(nn1C(=O)c1nn(-c3ccc(Cl)cc3)cc1O)-c1ccccc1CC2
- GI50 (SNB-75): 29 nM
- GI50 (EKVX): 71 nM
- GI50 (RPMI-8226): 38 nM
- GI50 (OVCAR-3): 99 nM
- GI50 (M14): 96 nM
- GI50 [1]: 54 nM
- GI50 (NCI-H522): 55 nM
- GI50 (RXF 393): 47 nM
- GI50 (KM12): 70 nM
- GI50 (NCI/ADR-RES): 46 nM
- GI50 [2]: 115 nM
- TGI [2]: 83600 nM
- GI50 (A549): 34 nM
- GI50 (SN12C): 41 nM
- GI50 (LOX IMVI): 75 nM
- GI50 (HT-29): 241 nM
- GI50 (MCF7): 121 nM
- GI50 (T47D): 59 nM
- GI50 (U-251): 31 nM
- GI50 (A498): 24 nM
- GI50 (HOP-92): 52 nM
- GI50 (HL-60(TB)): 51 nM
- GI50 (TK-10): 33 nM
- GI50 (UO-31): 99 nM
- GI50 (NCI-H23): 41 nM
- GI50 [3]: 92 nM
- TGI [3]: 67700 nM
- GI50 (SF-295): 20 nM
- GI50 (OVCAR-8): 53 nM
- GI50 (SW-620): 360 nM
- GI50 (HCC 2998): 502 nM
- GI50 (COLO 205): 291 nM
- GI50 (K562): 30 nM
- GI50 (SF-539): 41 nM
- GI50 [4]: 44 nM
- GI50 (SNB-19): 45 nM
- GI50 (HCT-15): 52 nM
- GI50 (786-0): 319 nM
- GI50 [5]: 42 nM
- TGI [5]: 10200 nM
- GI50 (BT-549): 29 nM
